From ChEMBL document CHEMBL1157023, “Synthesis and antimicrobial activities of some new thiazole and pyrazole derivatives based on 4,5,6,7-tetrahydrobenzothiophene moiety” (2010)

Assays:
Type in all cases: functional
Klebsiella pneumoniae = experiment: Antimicrobial activity against Klebsiella pneumoniae at 2 mg/ml after 24 hrs by agar diffusion assay; settings: read-out: DIZ
Summary of the method: (§1)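 Bacterial strain grown on nutrient agar with test compound in DMSO, DMSO-only control plate for each organism, ampicillin 2 mg/ml as reference. Plates incubated 24 h in three replicate plates per compound. Activity read as inhibition zone diameter.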

Botrytis fabae = experiment: Antifungal activity against Botrytis fabae at 2 mg/ml after 7 days by agar diffusion assay; settings: 168 h, read-out: DIZ
Summary of the method: (§2)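 Fungus grown on potato dextrose agar with test compound in DMSO, DMSO-only control plate for each organism. Plates incubated seven days in three replicate plates per compound. Activity read as inhibition zone diameter.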

Fusarium oxysporum = experiment: Antifungal activity against Fusarium oxysporum at 2 mg/ml after 7 days by agar diffusion assay; settings: 168 h, read-out: DIZ; summary of the method: as §2
Bacillus thuringiensis = experiment: Antibacterial activity against Bacillus thuringiensis at 2 mg/ml after 24 hrs by agar diffusion assay; settings: read-out: DIZ; summary of the method: as §1

Row | SMILES | zone of inhibition at 2000 µg/mL (Klebsiella pneumoniae) [mm] | zone of inhibition at 2000 µg/mL (Botrytis fabae) [mm] | zone of inhibition at 2000 µg/mL (Fusarium oxysporum) [mm] | zone of inhibition at 2000 µg/mL (Bacillus thuringiensis) [mm]
1 | CC(=O)c1nnc2c(C(=O)Nc3sc4c(c3C(N)=O)CCCC4)c(Nc3ccccc3)nn2c1C | 12 | 18 |  | 
2 | Cc1cc(C)n2nc(Nc3ccccc3)c(C(=O)Nc3sc4c(c3C(N)=O)CCCC4)c2n1 | 17 | 15 | 13 | 15
3 | NC(=O)c1c(NC(=O)c2c(Nc3ccccc3)nn3c4c(cnc23)CCc2ccccc2-4)sc2c1CCCC2 | 17 |  | 17 | 15
4 | Cc1ccc(N/N=C2/C(=O)S/C(=C(\C#N)C(=O)Nc3sc4c(c3C(N)=O)CCCC4)N2c2ccccc2)cc1 | 19 | 18 | 16 | 22
5 | Cc1nn(-c2ccccc2)c2c1cnc1c(C(=O)Nc3sc4c(c3C(N)=O)CCCC4)c(Nc3ccccc3)nn12 | 18 | 16 | 14 | 16
6 | NC(=O)c1c(NC(=O)c2cn[nH]c2N)sc2c1CCCC2 | 20 | 16 | 12 | 17
7 | Cc1ccc(C)n1-c1[nH]nc(Nc2ccccc2)c1C(=O)Nc1sc2c(c1C(N)=O)CCCC2 | 22 | 18 | 14 | 18
8 | NC(=O)c1c(NC(=O)c2c(Nc3ccccc3)nn3c(-c4ccccc4)ccnc23)sc2c1CCCC2 | 19 | 15 | 19 | 15
9 | COc1ccc(/C=c2\c(=O)s/c(=C(\C#N)C(=O)Nc3sc4c(c3C(N)=O)CCCC4)n2-c2ccccc2)cc1 | 23 | 13 | 15 | 20
10 | Cc1cc(C)c2c(n1)nn1c(N)c(C(=O)Nc3sc4c(c3C(N)=O)CCCC4)nnc21 | 18 | 13 | 13 | 16
11 | NC(=O)c1c(NC(=O)c2c(Nc3ccccc3)n[nH]c2N)sc2c1CCCC2 | 22 |  | 14 | 24
12 | N#Cc1nnc2c(C(=O)Nc3sc4c(c3C(N)=O)CCCC4)c(Nc3ccccc3)nn2c1N | 18 | 16 |  | 16
13 | N#C/C(C(=O)Nc1sc2c(c1C(N)=O)CCCC2)=C1\SC(=O)CN1c1ccccc1 | 19 | 12 | 16 | 21
14 | CC1(C)S[C@@H]2[C@H](NC(=O)[C@H](N)c3ccccc3)C(=O)N2[C@H]1C(=O)O [AMPICILLIN] | 20 | 15 | 17 | 17
